{"data": "Published values pooled from the literature", "note": "Lines come from different studies, so protocols differ."}
{"Structure (SMILES)": "Cc1cccc(/C=C/C(=O)Nc2cccc(-c3ccnc(N4CCC(CO)CC4)c3)c2)c1", "target or system": "A549", "test": "cell growth or viability, MTT", "conditions": "5 µM", "endpoint": "inhibition", "result": "52.9%"}
{"Structure (SMILES)": "Cc1c(Cc2ccccc2)c(=O)oc2c(C)c(OCC(=O)NN=Cc3ccco3)ccc12", "target or system": "PC-3", "test": "cell growth or viability, MTT", "conditions": "250 µg/mL", "endpoint": "viability", "result": "11.1%"}
{"Structure (SMILES)": "O=C(NC(=S)Nc1ccccn1)c1cccs1", "target or system": "Leishmania donovani", "test": "parasite growth, resazurin", "conditions": "promastigote", "endpoint": "IC50", "result": "1260 nM"}
{"Structure (SMILES)": "C=CC(=O)NC1CCN(c2ncc3ncnc(Nc4ccc(Oc5ccc6c(c5)ncn6C)c(C)c4)c3n2)CC1", "target or system": "NCI-H2170", "test": "cell growth or viability", "endpoint": "EC50", "result": "38 nM"}
{"Structure (SMILES)": "COc1cccc2c1C(=O)c1c(O)c3c(c(O)c1C2=O)C[C@@](O)(C(=O)CO)C[C@@H]3O[C@H]1C[C@H](N)[C@H](O)[C@H](C)O1", "target or system": "A549", "test": "cell growth or viability, MTT", "conditions": "25 µg/mL, 48 h, serum-free", "endpoint": "viability", "result": "38.2%"}
{"Structure (SMILES)": "O=C(NC(=S)Nc1ccccc1O)c1ccco1", "target or system": "Leishmania donovani", "test": "parasite growth, resazurin", "conditions": "promastigote", "endpoint": "IC50", "result": "2460 nM"}
{"Structure (SMILES)": "Cc1c(C)c2c(c(C)c1O)CCC(C)(C(=O)O)O2 (stereo not shown)", "test": "ABTS scavenging", "endpoint": "IC50", "result": "160000 nM"}
{"Structure (SMILES)": "O=C1O[C@H]([C@@H](O)CO)C(O)=C1O", "test": "ABTS scavenging, absorbance", "conditions": "30 min", "endpoint": "IC50", "result": "11300 nM"}
{"Structure (SMILES)": "CCCOc1ccc2c(C)c(CC)c(=O)oc2c1C", "target or system": "PC-3", "test": "cell growth or viability, MTT", "conditions": "250 µg/mL", "endpoint": "viability", "result": "26.3%"}
{"Structure (SMILES)": "CCCCCCCCCCCCCCCCOP(=O)([O-])OCC[N+](C)(C)C", "target or system": "Leishmania donovani", "test": "parasite growth, resazurin", "conditions": "promastigote", "endpoint": "IC50", "result": "1970 nM"}
{"Structure (SMILES)": "C=CCNC(=S)NNC(=O)COc1ccc2c(C)c(CC)c(=O)oc2c1C", "target or system": "PC-3", "test": "cell growth or viability, MTT", "conditions": "31.25 µg/mL", "endpoint": "viability", "result": "99.9%"}
{"Structure (SMILES)": "O=C1O[C@H]([C@@H](O)CO)C(O)=C1O", "test": "ABTS scavenging", "endpoint": "IC50", "result": "350000 nM"}
{"Structure (SMILES)": "O=C(NC(=S)Nc1cccc(O)c1)c1ccco1", "target or system": "Leishmania donovani", "test": "parasite growth, resazurin", "conditions": "promastigote", "endpoint": "IC50", "result": "480 nM"}
{"Structure (SMILES)": "Cc1c(Cc2ccccc2)c(=O)oc2c(C)c(OCC(=O)NN=Cc3ccc(Cl)cc3)ccc12", "target or system": "PC-3", "test": "cell growth or viability, MTT", "conditions": "250 µg/mL", "endpoint": "viability", "result": "29%"}
{"Structure (SMILES)": "O=C(C=Cc1ccccc1)Nc1cccc(-c2ccnc(N3CCC(O)CC3)c2)c1", "target or system": "A549", "test": "cell growth or viability, MTT", "conditions": "5 µM", "endpoint": "inhibition", "result": "54.8%"}
{"Structure (SMILES)": "O=C(NC(=S)Nc1ccccn1)c1ccco1", "target or system": "Leishmania donovani", "test": "parasite growth, resazurin", "conditions": "promastigote", "endpoint": "IC50", "result": "2300 nM"}
